Two compounds from ChEMBL document CHEMBL3612019, “Revisiting 1,3,4-Oxadiazol-2-ones: Utilization in the Development of ABHD6 Inhibitors” (Bioorg Med Chem, 2015) can be followed below.

Assay [1] has as its target T1, Monoacylglycerol lipase ABHD6 (Homo sapiens, UniProt Q9BV23).
T1 sequence (Q9BV23 whole entry): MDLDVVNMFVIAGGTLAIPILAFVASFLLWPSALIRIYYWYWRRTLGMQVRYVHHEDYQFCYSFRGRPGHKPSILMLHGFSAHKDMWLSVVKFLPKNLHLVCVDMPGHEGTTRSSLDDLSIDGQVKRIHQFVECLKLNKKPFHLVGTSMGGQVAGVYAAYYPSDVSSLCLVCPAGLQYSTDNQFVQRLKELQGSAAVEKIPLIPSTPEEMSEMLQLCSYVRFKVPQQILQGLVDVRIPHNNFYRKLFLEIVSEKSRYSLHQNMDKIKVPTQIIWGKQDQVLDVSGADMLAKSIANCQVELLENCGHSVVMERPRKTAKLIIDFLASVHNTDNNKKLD
Put plainly: Inhibition of human ABHD6 expressed in HEK293 cells at 1 uM pre-incubated for 10 mins before 2-AG substrate addition followed by rapid 40 fold compound dilution measured after 30 mins by HPLC method. It is filed as cell-based.

In assay [2] the target is T2, Monoglyceride lipase (Mus musculus) (UniProt O35678).
T2 sequence (whole entry): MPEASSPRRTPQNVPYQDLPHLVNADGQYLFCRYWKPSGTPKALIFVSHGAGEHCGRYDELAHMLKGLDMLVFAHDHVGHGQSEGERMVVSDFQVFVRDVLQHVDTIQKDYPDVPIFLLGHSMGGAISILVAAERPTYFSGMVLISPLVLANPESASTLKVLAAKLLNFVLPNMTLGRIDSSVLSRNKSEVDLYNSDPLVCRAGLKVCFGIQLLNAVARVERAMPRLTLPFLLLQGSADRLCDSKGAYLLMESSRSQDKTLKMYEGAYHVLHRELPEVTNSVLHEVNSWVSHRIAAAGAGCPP
Nature of the assay: Inhibition of MAGL in mouse whole brain membranes at 32.5 uM incubated for 1 hr by TAMRA-FP probe based competitive activity-based protein profiling assay. As to conditions: Membrane. It is filed as cell membranes. The gist of the method:
(§1)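 Competitive ABPP on mouse brain membranes (100 µg) treated 1 h with DMSO or inhibitor. TAMRA-FP labelling then ran 1 h at RT (final probe 2 µM). Reaction was quenched with gel loading buffer and proteins resolved by 10% SDS–PAGE for fluorescent band read-out. WWL70 located the ABHD6 band. Gels are representative of two experiments.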

Assay [3] concerns the target Cannabinoid receptor 1 (Rattus norvegicus) (UniProt P20272). Put plainly: Agonist activity at CB1R in rat cerebellar membranes at 10 uM by [35S]GTPgammaS binding assay. It is filed as functional, cell membranes. As to conditions: Cerebellum, Membrane. In a few lines:
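Rat cerebellar membranes, [35S]GTPγS binding. Agonist activity is read as % of basal binding. Antagonist activity is read as % of the HU210-evoked response. Compound tested at 10 µM. Values are mean (range), n = 2.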

Assay [4] concerns the target T3, Monoacylglycerol lipase ABHD6 (Mus musculus) (UniProt Q8R2Y0).
T3 sequence (whole entry): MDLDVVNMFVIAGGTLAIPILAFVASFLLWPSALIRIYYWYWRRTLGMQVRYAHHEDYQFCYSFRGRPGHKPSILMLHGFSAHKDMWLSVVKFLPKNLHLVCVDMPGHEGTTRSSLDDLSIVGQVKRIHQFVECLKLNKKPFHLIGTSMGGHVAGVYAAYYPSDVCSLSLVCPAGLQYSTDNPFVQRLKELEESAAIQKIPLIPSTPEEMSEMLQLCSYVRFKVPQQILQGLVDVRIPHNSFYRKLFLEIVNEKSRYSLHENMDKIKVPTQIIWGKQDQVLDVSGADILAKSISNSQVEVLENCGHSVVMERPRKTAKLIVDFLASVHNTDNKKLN
Put plainly: Inhibition of ABHD6 in mouse whole brain membranes at 10 uM incubated for 1 hr by TAMRA-FP probe based competitive activity-based protein profiling assay. It is filed as cell membranes. Conditions: Membrane. In a few lines:
as §1

In assay [5] the target is T1, Monoacylglycerol lipase ABHD6. Put plainly: Inhibition of human ABHD6 expressed in HEK293 cells at 1 uM pre-incubated for 10 mins before 2-AG substrate addition followed by rapid 40 fold compound dilution measured after 90 mins by HPLC method. Format: cell-based.
Assay [6] has as its target T4, Fatty-acid amide hydrolase 1 (Homo sapiens) (UniProt O00519).
T4 sequence (whole entry): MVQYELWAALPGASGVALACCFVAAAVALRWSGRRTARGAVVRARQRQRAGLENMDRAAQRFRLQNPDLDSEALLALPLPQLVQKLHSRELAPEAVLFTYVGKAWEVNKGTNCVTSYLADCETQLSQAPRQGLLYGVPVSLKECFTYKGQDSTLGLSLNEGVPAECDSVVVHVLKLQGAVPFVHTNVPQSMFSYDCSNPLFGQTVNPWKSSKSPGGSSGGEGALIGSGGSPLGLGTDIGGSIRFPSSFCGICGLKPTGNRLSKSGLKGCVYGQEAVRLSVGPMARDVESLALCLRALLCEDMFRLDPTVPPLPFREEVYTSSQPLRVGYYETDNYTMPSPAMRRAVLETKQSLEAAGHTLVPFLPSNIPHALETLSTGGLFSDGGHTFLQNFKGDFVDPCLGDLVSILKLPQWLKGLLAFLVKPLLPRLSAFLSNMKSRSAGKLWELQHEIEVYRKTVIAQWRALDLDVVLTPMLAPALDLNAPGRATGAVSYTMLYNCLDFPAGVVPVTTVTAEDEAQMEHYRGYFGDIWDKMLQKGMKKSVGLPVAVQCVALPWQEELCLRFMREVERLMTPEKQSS
Nature of the assay: Inhibition of human FAAH expressed in COS7 cell membranes at 20 uM pre-incubated for 10 mins before [3H]-AEA substrate addition by liquid scintillation counting. Conditions: COS-7.

The target in assay [7] is T5, Lysophosphatidylserine lipase ABHD12 (Mus musculus) (UniProt Q99LR1).
T5 sequence (whole entry): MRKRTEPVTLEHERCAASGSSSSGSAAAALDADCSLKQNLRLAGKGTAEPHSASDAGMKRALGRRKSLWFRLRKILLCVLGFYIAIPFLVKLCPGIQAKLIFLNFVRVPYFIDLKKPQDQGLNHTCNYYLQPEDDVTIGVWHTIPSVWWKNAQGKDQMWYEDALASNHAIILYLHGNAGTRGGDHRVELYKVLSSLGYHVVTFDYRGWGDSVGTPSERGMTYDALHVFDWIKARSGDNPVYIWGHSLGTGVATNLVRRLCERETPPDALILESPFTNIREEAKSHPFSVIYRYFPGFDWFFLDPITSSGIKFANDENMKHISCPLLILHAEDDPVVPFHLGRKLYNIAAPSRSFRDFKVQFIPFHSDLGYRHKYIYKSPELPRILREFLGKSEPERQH
Nature of the assay: Inhibition of ABHD12 in mouse whole brain membranes at 10 uM incubated for 1 hr by TAMRA-FP probe based competitive activity-based protein profiling assay. Conditions: Membrane. It is filed as cell membranes. The gist of the method:
as §1

The target of assay [8] is T5, Lysophosphatidylserine lipase ABHD12 (Mus musculus). Put plainly: Inhibition of ABHD12 in mouse whole brain membranes at 32.5 uM incubated for 1 hr by TAMRA-FP probe based competitive activity-based protein profiling assay. Conditions: Membrane. Format: cell membranes. The gist of the method:
as §1

Assay [9] deals with T3, Monoacylglycerol lipase ABHD6 (Mus musculus). Nature of the assay: Inhibition of ABHD6 in mouse whole brain membranes at 1 uM incubated for 1 hr by TAMRA-FP probe based competitive activity-based protein profiling assay. Format: cell membranes. As to conditions: Membrane. The gist of the method:
as §1

Calls of active or inactive are those of the source. No cut-off for these calls is given here.

Sequence of Cannabinoid receptor 1 (Rattus norvegicus) (P20272 whole entry): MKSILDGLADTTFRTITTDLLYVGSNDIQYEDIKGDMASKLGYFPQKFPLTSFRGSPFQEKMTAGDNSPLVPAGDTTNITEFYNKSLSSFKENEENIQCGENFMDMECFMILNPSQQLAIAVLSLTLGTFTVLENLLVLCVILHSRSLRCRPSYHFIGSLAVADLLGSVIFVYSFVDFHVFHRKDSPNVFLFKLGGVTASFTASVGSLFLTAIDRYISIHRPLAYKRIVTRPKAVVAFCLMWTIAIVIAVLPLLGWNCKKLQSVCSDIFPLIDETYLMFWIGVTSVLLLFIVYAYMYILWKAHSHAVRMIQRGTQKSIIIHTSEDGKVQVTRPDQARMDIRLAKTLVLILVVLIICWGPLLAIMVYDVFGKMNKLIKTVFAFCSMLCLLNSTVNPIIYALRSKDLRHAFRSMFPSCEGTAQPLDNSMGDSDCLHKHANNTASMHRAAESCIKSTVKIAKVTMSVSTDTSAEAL

For `COc1nn(Cc2cccc(N)c2)c(=O)o1`, the IC50 in [1] is 3.8 µM; in assay [5] it was 3.31 µM. Also, the inhibition entry in assay [2], in assay [4] and in assay [8] was “Active” each time. This compound displayed an Activity in assay [3] of 96%. The compound also showed an inhibition in [6] of 41%. Further, in assay [7], the inhibition entry was “inactive”.
Turning to `Nc1cccc(Cn2nc(Oc3ccccc3)oc2=O)c1`, the inhibition entry in assay [9] and in [7] was “Active” throughout.
